The record followed here is ChEMBL document CHEMBL2396594, “Designing allosteric regulators of thrombin. Exosite 2 features multiple subsites that can be targeted by sulfated small molecules for inducing inhibition” (J Med Chem, 2013).

Molecules are shown by their SMILES. The source made the active and inactive calls. No cut-off for these calls is given here.

The species entered for experiment [1] is Homo sapiens. Description: (§1) Binding affinity to human plasma alpha-thrombin exosite-2 using spectrozyme TH as substrate after overnight incubation at 25 degC by spectrophotometric analysis in presence of 3 uM heparin octasaccharide. It is filed as cell-free.
Experiment [2] in a line: as §1. The format is cell-free.
The nature of experiment [3]: Inhibition of recombinant human thrombin K235A mutant expressed in BHK cells using S2238 as substrate after overnight incubation at 25 degC. Put shortly:
(§2)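 BHK-expressed, HPC4 immunoaffinity-purified thrombins, activated from prothrombin form. Active-site concentration from amidolysis and antithrombin titration. Enzyme (1.5−7.5 nM final) incubated overnight at 25 °C with inhibitor in Tris pH 7.4 buffer in coated cuvettes. Residual activity from S2238 initial rate at A405, using at least 9−10 points. Logistic fit gives IC50. Ratio is mutant IC50 over wild-type IC50.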

Experiment [4] is filed under the species Homo sapiens. Kind of experiment: Selectivity ratio of IC50 for recombinant human thrombin R233A mutant to IC50 for wild type recombinant human thrombin. The gist of the method:
as §2

Experiment [5] deals with Coagulation factor X (Homo sapiens) (UniProt P00742). Description: Inhibition of human factor 10a at 365 uM.
The species entered for experiment [6] is Homo sapiens. Kind of experiment: (§3) Binding affinity to human plasma alpha-thrombin exosite-2 using spectrozyme TH as substrate after overnight incubation at 25 degC by spectrophotometric analysis in presence of 1 uM heparin octasaccharide. It is filed as cell-free.
Experiment [7] is described as follows: as §3. It is filed as cell-free.
Experiment [8] can be described thus: Inhibition of recombinant human thrombin R175A mutant expressed in BHK cells using S2238 as substrate after overnight incubation at 25 degC. Put shortly:
as §2

For experiment [9], the species on record is Homo sapiens. Kind of experiment: (§4) Binding affinity to human plasma alpha-thrombin exosite-2 using spectrozyme TH as substrate after overnight incubation at 25 degC by spectrophotometric analysis in presence of 42.6 uM unfractionated heparin. The format is cell-free.
Experiment [10] can be described thus: as §4. The format is cell-free.
The species entered for experiment [11] is Homo sapiens. Kind of experiment: (§5) Binding affinity to human plasma alpha-thrombin exosite-2 using spectrozyme TH as substrate after overnight incubation at 25 degC by spectrophotometric analysis in presence of 20 uM heparin octasaccharide. It is filed as cell-free.
The nature of experiment [12]: as §5. It is filed as cell-free.
The species named for experiment [13] is Homo sapiens. Description: (§6) Binding affinity to human plasma alpha-thrombin exosite-1 using spectrozyme TH as substrate after overnight incubation at 25 degC by spectrophotometric analysis in presence of 5 nM hirugen peptide. The format is cell-free.
The nature of experiment [14]: as §6. It is filed as cell-free.
The species entered for experiment [15] is Homo sapiens. Description: Inhibition of human plasma alpha-thrombin assessed as spectrozyme TH hydrolysis at 1 to 900 uM preincubated for 10 mins by spectrophotometric analysis relative to control. The format is cell-free. The gist of the method: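 Human plasma α-thrombin (5 nM final) with inhibitor (1−900 μM final) in 20 mM Tris-HCl pH 7.4, 100 mM NaCl, 2.5 mM CaCl2, 0.1% PEG8000, PEG20000-coated cuvettes, 10 min. Spectrozyme TH then added (30 μM final). Initial rate from A405 increase. Residual activity fitted by logistic equation with floating Hill slope, Y0, YM to give IC50.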

In another experiment the target is Prothrombin (Homo sapiens, UniProt P00734, R97A). Kind of experiment: Inhibition of recombinant human thrombin R97A mutant expressed in BHK cells using S2238 as substrate after overnight incubation at 25 degC. Put shortly: as §2
For experiment [16], the species on record is Homo sapiens. Description: (§7) Binding affinity to human plasma alpha-thrombin exosite-1 using spectrozyme TH as substrate after overnight incubation at 25 degC by spectrophotometric analysis in presence of 3 nM hirugen peptide. The format is cell-free.
A short description of experiment [17]: as §7. The format is cell-free.
A short description of experiment [18]: Inhibition of recombinant human thrombin R93A mutant expressed in BHK cells using S2238 as substrate after overnight incubation at 25 degC. The gist of the method: as §2

Sequence of Coagulation factor X (Homo sapiens) (P00742 41-179 limits assumed): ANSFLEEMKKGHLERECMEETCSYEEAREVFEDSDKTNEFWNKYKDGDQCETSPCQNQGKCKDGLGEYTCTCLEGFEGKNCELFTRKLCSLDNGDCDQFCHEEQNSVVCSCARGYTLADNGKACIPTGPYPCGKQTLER
Sequence of Coagulation factor X (Homo sapiens) (P00742 235-488 limits assumed): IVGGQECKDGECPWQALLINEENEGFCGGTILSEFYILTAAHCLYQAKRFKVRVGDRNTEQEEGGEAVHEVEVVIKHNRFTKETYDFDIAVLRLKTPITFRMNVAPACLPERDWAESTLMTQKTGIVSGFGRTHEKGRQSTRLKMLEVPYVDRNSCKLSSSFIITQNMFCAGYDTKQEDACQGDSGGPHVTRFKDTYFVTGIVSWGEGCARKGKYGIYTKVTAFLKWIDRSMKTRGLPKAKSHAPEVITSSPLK

As usually defined, the pIC50 is the negative decadic logarithm of the IC50, by convention in mol/L. With `CCOC(=O)c1c(C)oc2cc(OC)c(OCc3oc4cc(OC)c(OCc5oc6cc(OC)c(OS(=O)(=O)[O-])cc6c5C(=O)OCC)cc4c3C(=O)OCC)cc12.[Na+]`, the pIC50(app) in the experiment filed under Homo sapiens [1] is 5.87; in the experiment filed under Homo sapiens [6], 5.87; in the experiment filed under Homo sapiens [9] it was 5.26; in the experiment listed under Homo sapiens [11] it was 5.75; in the experiment filed under Homo sapiens [13] it was 6.1; in the experiment listed under Homo sapiens [16], 6.07. Further, the IC50 in [2] was 1400 nM; in experiment [3], 270 nM; in experiment [7] it was 1300 nM; in experiment [8] it was 430 nM; in experiment [10], 5.6 µM; in experiment [12], 1800 nM. Also, the IC50 is 800 nM in [14]; 370 nM on Prothrombin (read-out: IC50); 363 nM on Prothrombin (read-out: pIC50 (converted)); 900 nM in experiment [17]; 190 nM in [18]. The pIC50 turned out to be 6.57 in experiment [3], 6.363 in experiment [8] and 6.73 in experiment [18]. Further, in the experiment listed under Homo sapiens [4], the Ratio IC50 turned out to be 3.8. In experiment [5], the inhibition entry is “inactive”. Further, the Efficacy in the experiment filed under Homo sapiens [15] was found to be 80%.
